Our source for the IC50 and inhibition values is ChEMBL document CHEMBL2046344, “Natural products as a gold mine for selective matrix metalloproteinases inhibitors” (Bioorg Med Chem, 2012).

Structures are written as SMILES.

Assay [1] has as its target T1, Stromelysin-1 (Homo sapiens, UniProt P08254). The assay is described as follows: Inhibition of human recombinant MMP3 catalytic domain incubated for 20 mins by fluorimetric assay. In short, it runs like this: (§1)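 Diluted recombinant MMP enzyme pre-incubated 20 min at room temperature with varied inhibitor concentrations in 50 mM Tris–HCl, 150 mM NaCl, 5 mM CaCl2, 0.05% Brij-35, pH 7.5; total assay volume 100 µl.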

For assay [2], the target named is T2, Matrix metalloproteinase-9 (Homo sapiens, UniProt P14780). The assay is described as follows: Inhibition of human recombinant MMP9 catalytic domain at 10 uM incubated for 20 mins by fluorimetric assay. Put shortly: as §1
In assay [3] the target is T2, Matrix metalloproteinase-9. The assay is described as follows: Inhibition of human recombinant MMP9 catalytic domain incubated for 20 mins by fluorimetric assay. In short, it runs like this: as §1
The target of assay [4] is T1, Stromelysin-1. In words: Inhibition of human recombinant MMP3 catalytic domain at 10 uM incubated for 20 mins by fluorimetric assay. In short, it runs like this: as §1
For assay [5], the target named is T3, Interstitial collagenase (Homo sapiens) (UniProt P03956).
T3 sequence (whole entry): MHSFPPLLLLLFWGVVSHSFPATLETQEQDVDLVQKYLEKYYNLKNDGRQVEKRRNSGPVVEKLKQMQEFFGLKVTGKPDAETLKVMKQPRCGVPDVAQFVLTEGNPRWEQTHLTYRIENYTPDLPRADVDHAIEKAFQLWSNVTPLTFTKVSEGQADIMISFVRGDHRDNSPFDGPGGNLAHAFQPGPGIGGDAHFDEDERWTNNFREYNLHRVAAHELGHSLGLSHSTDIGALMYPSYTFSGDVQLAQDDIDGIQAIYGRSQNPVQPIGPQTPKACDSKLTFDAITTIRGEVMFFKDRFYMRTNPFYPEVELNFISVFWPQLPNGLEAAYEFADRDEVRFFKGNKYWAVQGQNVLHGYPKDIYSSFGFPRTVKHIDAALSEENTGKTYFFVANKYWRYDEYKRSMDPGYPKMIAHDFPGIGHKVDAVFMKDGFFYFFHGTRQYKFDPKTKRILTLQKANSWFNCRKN
The assay is described as follows: Inhibition of human recombinant MMP1 catalytic domain at 10 uM incubated for 20 mins by fluorimetric assay. Put shortly: as §1

For assay [6], the target named is T4, Interstitial collagenase (Homo sapiens, UniProt P03956).
T4 sequence (P03956 whole entry): T3 sequence (whole entry)
In words: Inhibition of human recombinant MMP1 catalytic domain incubated for 20 mins by fluorimetric assay. In short, it runs like this:
as §1

In assay [7] the target is T5, 72 kDa type IV collagenase (Homo sapiens, UniProt P08253). The assay is described as follows: Inhibition of human recombinant MMP2 catalytic domain at 10 uM incubated for 20 mins by fluorimetric assay. In short, it runs like this:
as §1
Target sequence in this assay (P08253 110-660 limits assumed): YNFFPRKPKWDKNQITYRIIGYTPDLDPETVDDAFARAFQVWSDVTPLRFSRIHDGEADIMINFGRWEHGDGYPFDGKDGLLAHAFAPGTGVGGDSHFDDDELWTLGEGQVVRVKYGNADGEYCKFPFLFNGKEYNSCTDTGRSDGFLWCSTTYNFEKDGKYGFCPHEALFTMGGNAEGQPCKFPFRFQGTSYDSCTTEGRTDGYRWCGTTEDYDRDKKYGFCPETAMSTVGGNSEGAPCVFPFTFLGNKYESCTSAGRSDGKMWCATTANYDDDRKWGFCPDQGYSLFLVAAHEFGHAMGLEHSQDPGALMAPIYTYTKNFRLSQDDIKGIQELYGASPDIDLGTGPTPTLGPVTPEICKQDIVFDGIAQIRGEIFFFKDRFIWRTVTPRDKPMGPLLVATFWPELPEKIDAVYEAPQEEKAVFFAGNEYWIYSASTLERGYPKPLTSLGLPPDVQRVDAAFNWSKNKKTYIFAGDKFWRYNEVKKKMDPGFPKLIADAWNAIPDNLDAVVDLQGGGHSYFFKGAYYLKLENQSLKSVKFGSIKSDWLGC

In assay [8] the target is T5, 72 kDa type IV collagenase. The assay is described as follows: Inhibition of human recombinant MMP2 catalytic domain incubated for 20 mins by fluorimetric assay. Put shortly:
as §1
Target sequence in this assay (P08253 whole entry, the tested form may be a part): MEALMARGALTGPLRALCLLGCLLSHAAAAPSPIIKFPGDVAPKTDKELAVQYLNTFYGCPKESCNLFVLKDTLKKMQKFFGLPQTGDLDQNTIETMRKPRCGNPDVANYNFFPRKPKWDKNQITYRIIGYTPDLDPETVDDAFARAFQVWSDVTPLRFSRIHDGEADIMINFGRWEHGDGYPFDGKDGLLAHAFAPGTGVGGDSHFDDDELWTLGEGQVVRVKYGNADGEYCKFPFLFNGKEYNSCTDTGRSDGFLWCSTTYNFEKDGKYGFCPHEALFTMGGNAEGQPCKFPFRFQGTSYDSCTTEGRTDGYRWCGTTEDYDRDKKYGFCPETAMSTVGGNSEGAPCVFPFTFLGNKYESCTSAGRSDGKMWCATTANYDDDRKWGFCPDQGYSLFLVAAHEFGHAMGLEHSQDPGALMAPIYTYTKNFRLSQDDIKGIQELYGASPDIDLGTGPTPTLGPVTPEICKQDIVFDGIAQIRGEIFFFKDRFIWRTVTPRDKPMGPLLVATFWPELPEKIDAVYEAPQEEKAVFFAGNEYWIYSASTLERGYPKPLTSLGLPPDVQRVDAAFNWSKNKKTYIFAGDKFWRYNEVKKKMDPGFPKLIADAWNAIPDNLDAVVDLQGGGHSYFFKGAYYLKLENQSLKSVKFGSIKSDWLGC

The target in assay [9] is T6, Collagenase 3 (Homo sapiens, UniProt P45452). In words: Inhibition of human recombinant MMP13 catalytic domain incubated for 20 mins by fluorimetric assay. In short, it runs like this:
as §1

The target in assay [10] is T6, Collagenase 3. In words: Inhibition of human recombinant MMP13 catalytic domain at 10 uM incubated for 20 mins by fluorimetric assay. Put shortly:
as §1

Assay [11] deals with T7, Macrophage metalloelastase (Homo sapiens, UniProt P39900). In words: Inhibition of human recombinant MMP12 catalytic domain incubated for 20 mins by fluorimetric assay. In short, it runs like this:
as §1

In assay [12] the target is T7, Macrophage metalloelastase. The assay is described as follows: Inhibition of human recombinant MMP12 catalytic domain at 10 uM incubated for 20 mins by fluorimetric assay. In short, it runs like this: as §1

T7 sequence (P39900 whole entry, the tested form may be a part): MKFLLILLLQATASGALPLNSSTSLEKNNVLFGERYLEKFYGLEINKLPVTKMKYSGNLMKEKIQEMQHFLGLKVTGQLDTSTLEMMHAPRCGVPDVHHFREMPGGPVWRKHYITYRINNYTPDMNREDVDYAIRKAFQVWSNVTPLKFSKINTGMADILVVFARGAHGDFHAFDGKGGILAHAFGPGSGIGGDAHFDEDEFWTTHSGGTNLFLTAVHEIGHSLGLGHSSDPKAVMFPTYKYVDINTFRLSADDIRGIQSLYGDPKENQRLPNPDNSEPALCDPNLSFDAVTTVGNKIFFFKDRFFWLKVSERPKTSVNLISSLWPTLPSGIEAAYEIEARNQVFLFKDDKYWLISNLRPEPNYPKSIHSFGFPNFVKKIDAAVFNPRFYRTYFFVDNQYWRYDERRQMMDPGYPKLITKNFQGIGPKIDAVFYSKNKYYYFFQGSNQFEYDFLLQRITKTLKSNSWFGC
T1 sequence (P08254 whole entry, the tested form may be a part): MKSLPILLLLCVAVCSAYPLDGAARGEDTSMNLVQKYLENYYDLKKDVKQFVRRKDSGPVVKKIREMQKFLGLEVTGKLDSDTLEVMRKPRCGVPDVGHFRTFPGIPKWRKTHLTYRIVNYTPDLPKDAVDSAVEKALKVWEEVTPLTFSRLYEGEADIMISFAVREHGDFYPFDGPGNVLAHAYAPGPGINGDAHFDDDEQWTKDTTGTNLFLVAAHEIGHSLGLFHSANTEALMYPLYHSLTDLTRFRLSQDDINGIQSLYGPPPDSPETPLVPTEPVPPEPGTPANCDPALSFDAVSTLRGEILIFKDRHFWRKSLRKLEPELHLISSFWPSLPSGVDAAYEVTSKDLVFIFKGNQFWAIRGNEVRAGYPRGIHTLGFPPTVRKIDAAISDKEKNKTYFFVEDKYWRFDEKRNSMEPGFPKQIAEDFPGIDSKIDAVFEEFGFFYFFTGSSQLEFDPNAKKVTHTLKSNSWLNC
T2 sequence (P14780 whole entry, the tested form may be a part): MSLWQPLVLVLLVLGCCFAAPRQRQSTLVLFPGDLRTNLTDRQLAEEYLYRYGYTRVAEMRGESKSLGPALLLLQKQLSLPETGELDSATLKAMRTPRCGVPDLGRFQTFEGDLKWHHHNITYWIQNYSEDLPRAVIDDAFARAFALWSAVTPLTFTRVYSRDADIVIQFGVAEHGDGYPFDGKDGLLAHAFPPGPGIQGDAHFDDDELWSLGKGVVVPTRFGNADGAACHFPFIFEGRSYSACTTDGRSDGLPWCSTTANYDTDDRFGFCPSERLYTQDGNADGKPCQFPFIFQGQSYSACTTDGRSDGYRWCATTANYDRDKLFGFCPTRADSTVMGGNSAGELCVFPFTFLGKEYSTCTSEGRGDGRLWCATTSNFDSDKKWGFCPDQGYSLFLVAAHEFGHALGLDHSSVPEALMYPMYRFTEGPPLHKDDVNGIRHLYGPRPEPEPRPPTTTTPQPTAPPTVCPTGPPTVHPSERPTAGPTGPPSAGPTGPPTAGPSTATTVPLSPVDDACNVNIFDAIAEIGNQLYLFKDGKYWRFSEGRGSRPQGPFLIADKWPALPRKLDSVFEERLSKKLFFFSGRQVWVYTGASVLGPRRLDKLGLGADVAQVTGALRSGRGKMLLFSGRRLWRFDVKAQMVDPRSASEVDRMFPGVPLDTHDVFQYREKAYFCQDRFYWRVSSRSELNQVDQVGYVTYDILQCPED

Regarding `COc1ccc(S(=O)(=O)N2CC(C)(C)CN(S(=O)(=O)c3ccc(OC)cc3)C2C(=O)NO)cc1`, the values for the concentration for half-maximal inhibition (IC50) in [1] and in assay [3] were 0.0286 µM and 0.0018 µM, respectively. For the same molecule, the inhibition in assay [2] and in assay [4] was over 30% in each case.

Turning to `O=c1c2cc(O)c(O)cc2oc2cc(O)cc(O)c12`, in [5], the inhibition is over 30%. For the same molecule, the IC50 in assay [6] came to 11.4 µM.

`COC(=O)C1(O)CC(O)C(O)C(OC(=O)/C=C/c2ccc(O)c(O)c2)C1` (stereo not given): the inhibition in [7] and in [4] was over 30% each time. Besides, the IC50 is 64.2 µM in assay [8] and 58.8 µM in assay [1].

With `O=C1CCC(O)(CCOC(=O)/C=C/c2ccc(O)c(O)c2)CC1`, in [2], the inhibition is over 30%. The IC50 in assay [3] came to 12.5 µM.

For the molecule `CCCCOC(=O)[C@H]1c2c(/C=C/C(=O)O[C@H](Cc3ccc(O)c(O)c3)C(=O)O)ccc(O)c2O[C@@H]1c1ccc(O)c(O)c1`, the inhibition in [7], in assay [10], in [5], in [2], in [4] and in [12] was over 30% in each case. Also, the IC50 in [8] stood at 15.5 µM; in [9] it was 24.5 µM; in assay [11], 1.79 µM; in [1], 14.8 µM; in [3] it was 3.46 µM; in [6], 3.25 µM.

As for `O=C1c2c(O)cc(O)cc2O[C@H](c2cc(O)c(O)c(O)c2)[C@@H]1O`, the inhibition in assay [7], in assay [10], in assay [2], in assay [4] and in [12] was over 30% throughout. The IC50 was determined as 11.9 µM in assay [8]; 9.33 µM in assay [9]; 1.74 µM in assay [11]; 20.3 µM in [1]; 28.8 µM in assay [3].

Regarding `COc1cc(C(O)C(CO)Oc2ccc(/C=C\CO)cc2OC)ccc1O` (stereo not given), the inhibition in [2] is over 30%. In [3], the IC50 was found to be 9.91 µM.

On to `C[C@]12CCC[C@@](C)(C(=O)O)[C@@H]1CCC1=CC(=O)CC[C@@H]12`, for which the inhibition in assay [7] was over 30%. Also, the IC50 in assay [8] is 33.3 µM.

In the case of `CC(C)CC(=O)OC(C(=O)O)C(C)C` (stereo not given), the inhibition in assay [7], in [10], in assay [5], in assay [2] and in [4] was over 30% each time. Also, the IC50 was determined as 23.3 µM in [8]; 42.5 µM in assay [9]; 38.2 µM in [1]; 14.3 µM in assay [3]; 10.6 µM in assay [6].

For `CNC(=O)C(CCc1ccccc1)NC(=O)C(CC(=O)NO)CC(C)C` (stereo not given), the inhibition in assay [7], in assay [10], in [5] and in [12] was over 30% throughout. Besides, the IC50 came out at 0.0036 µM in assay [8], 0.0064 µM in assay [9], 0.0082 µM in assay [11] and 0.0041 µM in assay [6].

For `O=C1c2c(O)cc(O)cc2O[C@H](c2ccc(O)c(O)c2)[C@H]1O`, the inhibition in assay [7], in assay [10], in assay [2], in assay [4] and in assay [12] was over 30% throughout.

For `COc1cc(C[C@@H](CO)[C@H](CO)Cc2ccc(O)c(OC)c2)ccc1O` [(+)-SECOISOLARICIRESINOL], in assay [5], the inhibition was over 30%. The concentration for half-maximal inhibition (IC50) in assay [6] turned out to be 50.1 µM.

As to `O=C1c2c(O)cc(O)cc2O[C@]2(c3ccc(O)cc3)Oc3cc(O)c4c(c3[C@@]12O)O[C@H](c1ccc(O)cc1)CC4` [DAPHNODORIN F], the inhibition in [7], in assay [10], in assay [2] and in [4] was over 30% throughout. The IC50 in [8] is 23.3 µM; in [9] it was 13.2 µM; in assay [1], 22.3 µM; in [3], 21.2 µM.

With `O=C(c1c(O)cc(O)cc1O)C1c2c(cc(O)c3c2O[C@H](c2ccc(O)cc2)[C@@H](O)C3)OC1c1ccc(O)cc1` (stereo not given in full) [DIHYDRODAPHNODORIN B], the inhibition in assay [7], in [10], in assay [2] and in [4] was over 30% in each case. Further, the IC50 in [8] came out at 14.1 µM; in assay [9] it was 43.5 µM; in assay [1] it was 25.6 µM; in [3] it was 10.2 µM.

`C[C@@H]1O[C@@H](O[C@@H]2[C@@H](O)[C@H](OCCc3ccc(O)c(O)c3)O[C@H](COC(=O)/C=C/c3ccc(O)c(O)c3)[C@H]2O)[C@H](O)[C@H](O)[C@H]1O` [ISOACTEOSIDE]: the inhibition in [7], in [10], in [2], in [4] and in [12] was over 30% throughout. Also, the concentration for half-maximal inhibition (IC50) in assay [8] turned out to be 8.96 µM; in assay [9], 11.1 µM; in assay [11] it was 8.22 µM; in assay [1] it was 91.4 µM; in assay [3], 14.3 µM.

In the case of `O=c1cc(-c2ccc(O)c(O)c2)oc2cc(O)cc(O)c12` [LUTEOLIN], the inhibition in assay [7], in [10], in assay [2], in assay [4] and in [12] was over 30% throughout. Also, the IC50 was found to be 3.61 µM in [8]; 10 µM in [9]; 0.98 µM in assay [11]; 16.2 µM in assay [1]; 5.62 µM in [3].

On to `COC(=O)C1(O)CC(OC(=O)/C=C/c2ccc(O)c(O)c2)C(O)C(OC(=O)/C=C/c2ccc(O)c(O)c2)C1` (stereo not given) [MACRATHOIN F], for which the inhibition in assay [7], in assay [10], in assay [5], in [2], in assay [4] and in assay [12] was over 30% throughout. The IC50 in [8] worked out at 3.88 µM; in assay [9], 7.62 µM; in assay [11], 1.2 µM; in assay [1], 10.4 µM; in assay [3], 11.6 µM; in assay [6] it was 16.3 µM.

Take `COC(=O)[C@@H](Cc1ccc(O)c(O)c1)OC(=O)/C=C/c1ccc(O)c(O)c1` [METHYL ROSMARINATE]: the inhibition in [7], in [10], in assay [5], in [2], in assay [4] and in assay [12] was over 30% each time. Further, the IC50 was determined as 3.58 µM in [8]; 29 µM in [9]; 2.75 µM in [11]; 28.3 µM in assay [1]; 0.61 µM in [3]; 14.7 µM in assay [6].

Regarding `Oc1cc(O)cc(/C=C/c2ccc(O)cc2O)c1` [OXYRESVERATROL], the inhibition in assay [7] is over 30%. Also, the IC50 in assay [8] stood at 27.6 µM.

With `O=c1c(O)c(-c2ccc(O)c(O)c2)oc2cc(O)cc(O)c12` [QUERCETIN], the inhibition in assay [7], in assay [10], in assay [2], in [4] and in assay [12] was over 30% throughout. Also, the IC50 is 6.68 µM in assay [8]; 8.46 µM in assay [9]; 10.2 µM in assay [11]; 5.57 µM in assay [1]; 1.61 µM in assay [3].
